Test results published in ChEMBL document CHEMBL1157573, “BRAF inhibitors based on an imidazo[4,5]pyridin-2-one scaffold and a meta substituted middle ring” (J Med Chem, 2010).

Key:
[1] = target: T1, Serine/threonine-protein kinase B-raf (Homo sapiens, UniProt P15056, V600E); experiment: Inhibition of human BRAF V600E mutant expressed in Sf9 cells
[2] = target: T1, Serine/threonine-protein kinase B-raf; experiment: Inhibition of BRAF V600E mutant-mediated ERK phosphorylation in human WM266.4 cells; assay type: cell-based
[3] = Antiproliferative activity against human WM266.4 cells after 6 days by SRB assay; assay type: functional; conditions: WM 266-4, 144 h
In short: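 SRB cell proliferation assay on WM266.4 melanoma cells, which carry mutant BRAF. Growth inhibition is reported as GI50.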

T1 sequence (P15056 2-766 V600E limits assumed): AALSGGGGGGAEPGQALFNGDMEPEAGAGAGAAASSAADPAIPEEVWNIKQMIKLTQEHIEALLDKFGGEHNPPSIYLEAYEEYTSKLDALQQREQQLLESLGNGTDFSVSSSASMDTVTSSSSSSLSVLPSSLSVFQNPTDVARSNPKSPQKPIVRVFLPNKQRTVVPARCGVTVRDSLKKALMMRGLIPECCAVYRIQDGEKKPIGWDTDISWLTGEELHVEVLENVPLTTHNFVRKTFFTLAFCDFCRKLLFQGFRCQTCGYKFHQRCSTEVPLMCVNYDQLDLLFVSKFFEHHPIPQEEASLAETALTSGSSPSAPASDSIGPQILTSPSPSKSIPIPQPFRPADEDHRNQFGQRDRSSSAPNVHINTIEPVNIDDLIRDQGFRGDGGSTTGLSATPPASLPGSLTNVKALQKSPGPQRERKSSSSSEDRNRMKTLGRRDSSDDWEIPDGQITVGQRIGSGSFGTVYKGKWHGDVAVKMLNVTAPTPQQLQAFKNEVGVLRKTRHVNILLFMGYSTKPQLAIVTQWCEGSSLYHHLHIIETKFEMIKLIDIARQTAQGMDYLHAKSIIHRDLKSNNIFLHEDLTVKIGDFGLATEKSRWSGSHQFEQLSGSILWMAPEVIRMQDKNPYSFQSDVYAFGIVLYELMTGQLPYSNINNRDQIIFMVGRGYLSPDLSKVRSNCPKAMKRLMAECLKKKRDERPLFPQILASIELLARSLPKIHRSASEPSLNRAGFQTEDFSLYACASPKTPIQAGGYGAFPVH

SMILES	IC50 [1] [nM]	IC50 [2] [µM]	GI50 [3] [µM]
COc1ccc(NC(=O)c2cccc(OC(F)(F)F)c2)cc1Oc1ccnc2[nH]c(=O)[nH]c12	340	> 100	–
COc1cc(NC(=O)c2cccc(OC(F)(F)F)c2)cc(Oc2ccnc3[nH]c(=O)[nH]c23)c1	64	16.6	–
O=C(Nc1ccc(Oc2ccnc3[nH]c(=O)[nH]c23)cc1)Nc1ccc(Cl)c(C(F)(F)F)c1	23	–	–
O=C(Nc1cccc(Oc2ccnc3[nH]c(=O)[nH]c23)c1)c1ccccc1	25200	> 100	1.54
O=C(Nc1ccc(Oc2ccnc3[nH]c(=O)[nH]c23)cc1)c1cc(F)cc(N2CCOCC2)c1	> 100000	–	–
O=C(Nc1cccc(F)c1)Nc1cccc(Oc2ccnc3[nH]c(=O)[nH]c23)c1	2750	50.2	3.3
O=C(Nc1cccc(Oc2ccnc3[nH]c(=O)[nH]c23)c1)Nc1ccc(F)c(F)c1	1120	39	3.7
O=C(Nc1cc(Oc2ccnc3[nH]c(=O)[nH]c23)c(Cl)cc1Cl)c1cccc(OC(F)(F)F)c1	770	> 100	1.2
O=C(Nc1ccc(Oc2ccnc3[nH]c(=O)[nH]c23)cc1)c1ccc(Br)cc1	14000	–	–
O=C(Nc1cccc(Oc2ccnc3[nH]c(=O)[nH]c23)c1)c1ccc(Cl)cc1	68000	> 100	9.1
O=C(Nc1cccc(Oc2ccnc3[nH]c(=O)[nH]c23)c1)c1cc(F)cc(N2CCOCC2)c1	62	21.1	25.1
Cc1ccc(NC(=O)c2cccc(OC(F)(F)F)c2)cc1Oc1ccnc2[nH]c(=O)[nH]c12	> 10000	> 100	38
O=c1[nH]c2nccc(Oc3cccc(NS(=O)(=O)c4ccc(Cl)c(C(F)(F)F)c4)c3)c2[nH]1	6800	66	40
O=C(Nc1cccc(Oc2ccnc3[nH]c(=O)[nH]c23)c1)c1ccc(C(F)(F)F)cc1	730	> 100	–
O=C(Nc1cccc(Oc2ccnc3[nH]c(=O)[nH]c23)c1)c1cc(Cl)cc(OC(F)(F)F)c1	71	14.6	6.5
O=C(Nc1cccc(Oc2ccnc3[nH]c(=O)[nH]c23)c1)c1cnn(-c2ccccc2)c1C(F)(F)F	> 100000	38	3.3
CC(C)(C)c1cc(C(=O)Nc2cccc(Oc3ccnc4[nH]c(=O)[nH]c34)c2)n(-c2ccccc2)n1	274	13.7	3.1
CC(C)c1cc(C(=O)Nc2cccc(Oc3ccnc4[nH]c(=O)[nH]c34)c2)n(-c2ccccc2)n1	87	13.7	5.7
CC(C)(C)c1cc(NC(=O)Nc2cccc(Oc3ccnc4[nH]c(=O)[nH]c34)c2)n(-c2ccc(F)cc2)n1	123	1.96	–
O=C(Nc1cccc(Oc2ccnc3[nH]c(=O)[nH]c23)c1)c1cccc2c1OCCCO2	> 100000	> 100	48
O=C(Nc1cccc(Oc2ccnc3[nH]c(=O)[nH]c23)c1)c1ccc2sccc2c1	22000	66	1.5
O=C(Nc1cccc(Oc2ccnc3[nH]c(=O)[nH]c23)c1)c1ccnc(Cl)c1	93000	> 100	25

SMILES	IC50 [1] [nM]	IC50 [2] [µM]	GI50 [3] [µM]
Cc1ccc(-n2nc(C(C)(C)C)cc2NC(=O)c2cccc(Oc3ccnc4[nH]c(=O)[nH]c34)c2)cc1	590	2.05	–
Cc1ccc(-n2nc(C(F)(F)F)cc2NC(=O)c2cccc(Oc3ccnc4[nH]c(=O)[nH]c34)c2)cc1	500	14.8	32
O=C(Nc1cccc(Oc2ccnc3[nH]c(=O)[nH]c23)c1)c1cccc2c1OCCO2	> 100000	> 100	40
O=C(Nc1cccc(Oc2ccnc3[nH]c(=O)[nH]c23)c1)c1ccccc1OC(F)(F)F	79000	35.8	1.3
O=C(Nc1cccc(Oc2ccnc3[nH]c(=O)[nH]c23)c1)c1ccc(F)c(OC(F)(F)F)c1	49	27.7	7.4
O=c1[nH]c2nccc(Oc3cccc(NS(=O)(=O)c4cccc(C(F)(F)F)c4)c3)c2[nH]1	15400	57	0.83
O=c1[nH]c2nccc(Oc3ccc(NS(=O)(=O)c4cccc(C(F)(F)F)c4)cc3)c2[nH]1	> 100000	–	–
Cc1cc(C(=O)Nc2cccc(Oc3ccnc4[nH]c(=O)[nH]c34)c2)n(C)n1	> 100000	79	–
O=C(Cc1ccccc1)Nc1cccc(Oc2ccnc3[nH]c(=O)[nH]c23)c1	87000	> 100	–
O=C(CCc1ccccc1)Nc1cccc(Oc2ccnc3[nH]c(=O)[nH]c23)c1	94000	> 100	30.9
CN(C)c1cccc(C(=O)Nc2cccc(Oc3ccnc4[nH]c(=O)[nH]c34)c2)c1	> 100000	42	–
O=C(Nc1cccc(Oc2ccnc3[nH]c(=O)[nH]c23)c1)c1ccnn1-c1ccccc1	> 100000	92	15.6
Cc1c(NC(=O)c2cccc(OC(F)(F)F)c2)cccc1Oc1ccnc2[nH]c(=O)[nH]c12	> 10000	> 100	–
O=C(Nc1cccc(Oc2ccnc3[nH]c(=O)[nH]c23)c1)c1cccc(N2CCCC2)c1	115	> 100	> 10
O=C(Nc1ccc(Cl)c(C(F)(F)F)c1)c1cccc(Oc2ccnc3[nH]c(=O)[nH]c23)c1	90	8.2	7.3
O=C(Nc1cc(C(F)(F)F)ccc1F)c1cccc(Oc2ccnc3[nH]c(=O)[nH]c23)c1	4700	35	31
O=C(Nc1cccc(OC(F)(F)C(F)F)c1)c1cccc(Oc2ccnc3[nH]c(=O)[nH]c23)c1	240	8	0.677
O=C(Nc1cccc(SC(F)(F)F)c1)c1cccc(Oc2ccnc3[nH]c(=O)[nH]c23)c1	187	13	9.2
O=c1[nH]c2nccc(Oc3ccc(NS(=O)(=O)c4ccc(Cl)c(C(F)(F)F)c4)cc3)c2[nH]1	> 100000	–	–
O=C(Nc1cccc(Oc2ccnc3[nH]c(=O)[nH]c23)c1)c1cc(Cl)cc(C(F)(F)F)c1	690	23.9	3.3
CCC(C)(C)c1cccc(C(=O)Nc2cccc(Oc3ccnc4[nH]c(=O)[nH]c34)c2)c1	40	3.1	–
O=C(Nc1cccc(Oc2ccnc3[nH]c(=O)[nH]c23)c1)c1cccc(-n2ccnc2)c1	> 10000	> 100	6.2

SMILES	IC50 [1] [nM]	IC50 [2] [µM]	GI50 [3] [µM]
CC(C)(C)c1cccc(NC(=O)Nc2cccc(Oc3ccnc4[nH]c(=O)[nH]c34)c2)c1	195	10.3	12.9
Cc1ccc(-n2nc(C(F)(F)F)cc2NC(=O)Nc2cccc(Oc3ccnc4[nH]c(=O)[nH]c34)c2)cc1	400	4.8	4.28
O=c1[nH]c2nccc(Oc3cccc(NS(=O)(=O)c4cccc5ccccc45)c3)c2[nH]1	25000	21.3	0.85
O=c1[nH]c2nccc(Oc3ccc(NS(=O)(=O)c4ccccc4)cc3)c2[nH]1	850	–	–
Cc1ccc(Oc2ccnc3[nH]c(=O)[nH]c23)cc1NC(=O)c1cccc(OC(F)(F)F)c1	> 10000	> 100	–
O=C(Nc1ccc(Oc2ccnc3[nH]c(=O)[nH]c23)cc1)c1ccc(Cl)c(C(F)(F)F)c1	15900	–	–
O=c1[nH]c2nccc(Oc3cccc(NS(=O)(=O)c4ccccc4)c3)c2[nH]1	1660	29.6	0.175
O=C(Nc1cccc(Oc2ccnc3[nH]c(=O)[nH]c23)c1)c1cccc(Br)c1	1560	100	0.907
O=c1[nH]c2nccc(Oc3cccc(NS(=O)(=O)c4cccc(OC(F)(F)F)c4)c3)c2[nH]1	11300	94	0.83
CC(C)(C)c1cc(C(=O)Nc2cccc(Oc3ccnc4[nH]c(=O)[nH]c34)c2)n(Cc2ccccc2)n1	> 100000	> 100	–
O=C(Nc1cccc(Oc2ccnc3[nH]c(=O)[nH]c23)c1)c1cccc(-n2cccc2)c1	57	20.4	1.1
O=C(Nc1cccc(OC(F)(F)F)c1)c1cccc(Oc2ccnc3[nH]c(=O)[nH]c23)c1	48	14.6	2.4
O=c1[nH]c2nccc(Oc3cccc(NCc4cccc(OC(F)(F)F)c4)c3)c2[nH]1	> 10000	> 100	0.74
O=C(Cc1cccc(OC(F)(F)F)c1)Nc1cccc(Oc2ccnc3[nH]c(=O)[nH]c23)c1	> 10000	12.8	29.4
O=C(Nc1cccc(Oc2ccnc3[nH]c(=O)[nH]c23)c1)Nc1cc(C(F)(F)F)ccc1N1CCOCC1	740	42	16.7
O=C(Cc1cccc(C(F)(F)F)c1)Nc1cccc(Oc2ccnc3[nH]c(=O)[nH]c23)c1	> 10000	17.8	25.7
O=C(Nc1cccc(Oc2ccnc3[nH]c(=O)[nH]c23)c1)c1ccc2nsnc2c1	> 100000	> 100	8.3
O=C(Nc1cc(Oc2ccnc3[nH]c(=O)[nH]c23)ccc1Cl)c1cccc(OC(F)(F)F)c1	240	> 100	35
Cc1ccc(-n2nc(C(C)(C)C)cc2NC(=O)Nc2cccc(Oc3ccnc4[nH]c(=O)[nH]c34)c2)cc1	128	0.83	0.705
O=C(Nc1cccc(Oc2ccnc3[nH]c(=O)[nH]c23)c1)c1cccc2ccccc12	920	29	23
O=C(Nc1cccc(Oc2ccnc3[nH]c(=O)[nH]c23)c1)c1ccc(Cl)c(C(F)(F)F)c1	124	28	13.4
